Laboratory results reported in ChEMBL document CHEMBL4371064, “Erythrofordins D and E, two new cassaine-type diterpenes from Erythrophleum suaveolens” (2019).

Key:
Assay type in all cases: functional
HOP-62 = experiment: Growth inhibition of human HOP62 cells incubated for 48 hrs by sulforhodamine B assay; settings: HOP-62, 48 h
Method in brief: (§1)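 Run in the NCI-60 human tumour cell line panel with dose-response testing. GI50 was determined for each cell line from its dose-response data.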

SK-MEL-28 = experiment: Growth inhibition of human SK-MEL-28 cells incubated for 48 hrs by sulforhodamine B assay; settings: SK-MEL-28, 48 h; method in brief: as §1
KM12 = experiment: Growth inhibition of human KM12 cells incubated for 48 hrs by sulforhodamine B assay; settings: KM12, 48 h; method in brief: as §1
OVCAR-5 = experiment: Growth inhibition of human OVCAR5 cells incubated for 48 hrs by sulforhodamine B assay; settings: OVCAR-5, 48 h; method in brief: as §1
ACHN = experiment: Growth inhibition of human ACHN cells incubated for 48 hrs by sulforhodamine B assay; method in brief: as §1
HOP-92 = experiment: Growth inhibition of human HOP92 cells incubated for 48 hrs by sulforhodamine B assay; settings: HOP-92, 48 h; method in brief: as §1
SK-MEL-5 = experiment: Growth inhibition of human SK-MEL-5 cells incubated for 48 hrs by sulforhodamine B assay; settings: SK-MEL-5, 48 h; method in brief: as §1
IGROV-1 = experiment: Growth inhibition of human IGROV1 cells incubated for 48 hrs by sulforhodamine B assay; settings: IGROV-1, 48 h; method in brief: as §1
786-0 = experiment: Growth inhibition of human 786-0 cells incubated for 48 hrs by sulforhodamine B assay; settings: 786-0, 48 h; method in brief: as §1
TK-10 = experiment: Growth inhibition of human TK10 cells incubated for 48 hrs by sulforhodamine B assay; settings: TK-10, 48 h
Method in brief: (§2)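 Tested in the NCI 60-human-tumour-cell-line screen using the five-dose format. GI₅₀ was derived from each cell line's dose-response. TGI and LC₅₀ were derived from the same dose-response data.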

SNB-75 = experiment: Growth inhibition of human SNB75 cells incubated for 48 hrs by sulforhodamine B assay; settings: SNB-75, 48 h; method in brief: as §1
NCI-H23 = experiment: Growth inhibition of human NCI-H23 cells incubated for 48 hrs by sulforhodamine B assay; settings: NCI-H23, 48 h; method in brief: as §1
PC-3 = experiment: Growth inhibition of human PC3 cells incubated for 48 hrs by sulforhodamine B assay; settings: PC-3, 48 h; method in brief: as §1
LOX IMVI = experiment: Growth inhibition of human LOXIMVI cells incubated for 48 hrs by sulforhodamine B assay; method in brief: as §1
UO-31 = experiment: Growth inhibition of human UO31 cells incubated for 48 hrs by sulforhodamine B assay; settings: UO-31, 48 h; method in brief: as §2
UACC-62 = experiment: Growth inhibition of human UACC62 cells incubated for 48 hrs by sulforhodamine B assay; settings: UACC-62, 48 h; method in brief: as §2
MDA-MB-435 = experiment: Growth inhibition of human MDA-MB-435 cells incubated for 48 hrs by sulforhodamine B assay; settings: MDA-MB-435, 48 h; method in brief: as §1
DU-145 = experiment: Growth inhibition of human DU145 cells incubated for 48 hrs by sulforhodamine B assay; settings: DU-145, 48 h; method in brief: as §1
CCRF-CEM = experiment: Growth inhibition of human CCRF-CEM cells incubated for 48 hrs by sulforhodamine B assay; method in brief: as §1
CAKI-1 = experiment: Growth inhibition of human Caki1 cells incubated for 48 hrs by sulforhodamine B assay; settings: CAKI-1, 48 h; method in brief: as §1
NCI/ADR-RES = experiment: Growth inhibition of human NCI/ADR-RES cells incubated for 48 hrs by sulforhodamine B assay; method in brief: as §1
SNB-19 = experiment: Growth inhibition of human SNB19 cells incubated for 48 hrs by sulforhodamine B assay; settings: SNB-19, 48 h; method in brief: as §1
HCT-15 = experiment: Growth inhibition of human HCT15 cells incubated for 48 hrs by sulforhodamine B assay; settings: HCT-15, 48 h; method in brief: as §1
OVCAR-3 = experiment: Growth inhibition of human OVCAR3 cells incubated for 48 hrs by sulforhodamine B assay; settings: OVCAR-3, 48 h; method in brief: as §1
MOLT-4 = experiment: Growth inhibition of human MOLT4 cells incubated for 48 hrs by sulforhodamine B assay; settings: MOLT-4, 48 h; method in brief: as §1
NCI-H460 = experiment: Growth inhibition of human NCI-H460 cells incubated for 48 hrs by sulforhodamine B assay; settings: NCI-H460, 48 h; method in brief: as §1
BT-549 = experiment: Growth inhibition of human BT549 cells incubated for 48 hrs by sulforhodamine B assay; settings: BT-549, 48 h; method in brief: as §1
MDA-MB-468 = experiment: Growth inhibition of human MDA-MB-468 cells incubated for 48 hrs by sulforhodamine B assay; settings: MDA-MB-468, 48 h; method in brief: as §1
Hs-578T = experiment: Growth inhibition of human Hs578T cells incubated for 48 hrs by sulforhodamine B assay; method in brief: as §1
[1] = read-out: pLC50 (the source's name) (converted)

Compound: COC(=O)/C=C1\CC[C@H]2[C@@H](CC(=O)[C@H]3C(C)(C)[C@@H](O)CC[C@]23C)[C@H]1C
- GI50 (HOP-62): 1100 nM
- CC50 (HOP-62; [1]): 15.1 µM
- TGI (HOP-62; read-out: pTGI (converted)): 4.47 µM
- GI50 (SK-MEL-28): 9.33 µM
- LC50 (SK-MEL-28): > 34.7 µM
- TGI (SK-MEL-28; read-out: pTGI (converted)): 33.1 µM
- GI50 (KM12): 11 µM
- LC50 (concentration killing 50% of cells) (KM12): > 34.7 µM
- TGI (KM12; read-out: pTGI): > 34.7 µM
- GI50 (OVCAR-5): 5.89 µM
- LC50 (OVCAR-5): > 34.7 µM
- TGI (OVCAR-5; read-out: pTGI (converted)): 17.4 µM
- GI50 (ACHN): 794 nM
- LC50 (ACHN): 10 µM
- TGI (ACHN; read-out: pTGI (converted)): 2190 nM
- GI50 (HOP-92): 5.75 µM
- LC50 (HOP-92): > 34.7 µM
- TGI (HOP-92; read-out: pTGI (converted)): 23.4 µM
- GI50 (SK-MEL-5): 1290 nM
- LC50 (SK-MEL-5): 25.7 µM
- TGI (SK-MEL-5; read-out: pTGI (converted)): 5.75 µM
- GI50 (IGROV-1): 3.8 µM
- LC50 (IGROV-1): > 34.7 µM
- TGI (IGROV-1; read-out: pTGI (converted)): 22.4 µM
- GI50 (786-0): 1120 nM
- LC50 (786-0): 24.5 µM
- TGI (786-0; read-out: pTGI (converted)): 4.27 µM
- GI50 (TK-10): 1480 nM
- LC50 (lethal concentration killing 50% of cells) (TK-10): > 34.7 µM
- TGI (TK-10; read-out: pTGI (converted)): 7.94 µM
- GI50 (SNB-75): 1100 nM
- LC50 (concentration killing 50% of cells) (SNB-75): 23.4 µM
- TGI (SNB-75; read-out: pTGI (converted)): 6.46 µM
- GI50 (NCI-H23): 1230 nM
- LC50 (NCI-H23): > 34.7 µM
- TGI (NCI-H23; read-out: pTGI (converted)): 7.76 µM
- GI50 (PC-3): 3.16 µM
- CC50 (PC-3; [1]): > 34.7 µM
- TGI (PC-3; read-out: pTGI (converted)): 15.8 µM
- GI50 (LOX IMVI): 2000 nM
- LC50 (LOX IMVI): > 34.7 µM
- TGI (LOX IMVI; read-out: pTGI (converted)): 9.55 µM
- GI50 (UO-31): 1050 nM
- LC50 (UO-31): 16.2 µM
- TGI (UO-31; read-out: pTGI (converted)): 5.01 µM
- GI50 (UACC-62): 5.62 µM
- LC50 (UACC-62): > 34.7 µM
- TGI (UACC-62; read-out: pTGI (converted)): 16.6 µM
- GI50 (MDA-MB-435): 8.51 µM
- LC50 (MDA-MB-435): > 34.7 µM
- TGI (MDA-MB-435; read-out: pTGI (converted)): > 34.7 µM
- GI50 (DU-145): 776 nM
- LC50 (concentration killing 50% of cells) (DU-145): 4.79 µM
- TGI (DU-145; read-out: pTGI (converted)): 1740 nM
- GI50 (CCRF-CEM): 1150 nM
- LC50 (CCRF-CEM): > 34.7 µM
- TGI (CCRF-CEM; read-out: pTGI (converted)): 7.59 µM
- GI50 (CAKI-1): 1380 nM
- LC50 (CAKI-1): > 34.7 µM
- TGI (CAKI-1; read-out: pTGI (converted)): 6.76 µM
- GI50 (NCI/ADR-RES): 1200 nM
- CC50 (NCI/ADR-RES; [1]): > 34.7 µM
- TGI (NCI/ADR-RES; read-out: pTGI (converted)): 6.61 µM
- GI50 (SNB-19): 9.33 µM
- LC50 (SNB-19): > 34.7 µM
- TGI (SNB-19; read-out: pTGI (converted)): > 34.7 µM
- GI50 (HCT-15): 4.07 µM
- LC50 (HCT-15): 30.2 µM
- TGI (HCT-15; read-out: pTGI (converted)): 11 µM
- GI50 (OVCAR-3): 1320 nM
- LC50 (OVCAR-3): 21.4 µM
- TGI (OVCAR-3; read-out: pTGI (converted)): 4.9 µM
- GI50 (MOLT-4): 813 nM
- LC50 (MOLT-4): > 34.7 µM
- TGI (MOLT-4; read-out: pTGI (converted)): 2140 nM
- GI50 (NCI-H460): 776 nM
- LC50 (NCI-H460): 5.13 µM
- TGI (NCI-H460; read-out: pTGI (converted)): 1740 nM
- GI50 (BT-549): 1260 nM
- LC50 (BT-549): > 34.7 µM
- TGI (BT-549; read-out: pTGI (converted)): 5.5 µM
- GI50 (MDA-MB-468): 10 µM
- CC50 (MDA-MB-468; [1]): > 34.7 µM
- TGI (MDA-MB-468; read-out: pTGI (converted)): > 34.7 µM
- GI50 (Hs-578T): 955 nM
- LC50 (Hs-578T): > 34.7 µM
- TGI (Hs-578T; read-out: pTGI (converted)): 3.39 µM
